Columns and labels:
Assay type in all cases: functional
BT-549 [1] = experiment: Growth inhibition of human BT549 cells assessed as cell growth at 10 uM relative to untreated control; details: read-out: Activity
How it was run: (§1)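 NCI DTP 60-cell-line screen, first stage: a single 10 µM dose of compound given to the human tumour panel. Result reported as percent growth relative to control, on a mean growth graph.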

CCRF-CEM = experiment: Growth inhibition of human CCRF-CEM cells
How it was run: (§2)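 NCI DTP 60-cell-line screen, second stage: five-dose testing across the human tumour panel. GI₅₀ taken as the concentration needed to inhibit cell growth by 50% in each cell line.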

HL-60(TB) = experiment: Growth inhibition of human HL-60(TB) cells
How it was run: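 NCI DTP NCI-60 screen, second stage: five-dose testing across 60 human tumour cell lines from nine tissue types. GI50 is the concentration that inhibits cell growth by 50%, obtained for each cell line.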

K562 = experiment: Growth inhibition of human K562 cells; how it was run: as §2
[2] = Growth inhibition of human RPMI8266 cells
How it was run: (§3)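 Part of the NCI DTP 60-cell-line panel. After the single-dose stage, cells were tested at five doses. Read-out is the GI50, the concentration giving 50% inhibition of cell growth, derived for each cell line.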

SR = experiment: Growth inhibition of human SR cells
How it was run: (§4)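 This is the second, five-dose stage of the NCI DTP 60-cell-line screen. GI50 is the concentration that inhibits cell growth by 50%, derived for each cell line.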

HOP-62 = experiment: Growth inhibition of human HOP62 cells; how it was run: as §2
NCI-H322M = experiment: Growth inhibition of human NCI-H322M cells; how it was run: as §3
NCI-H460 = experiment: Growth inhibition of human NCI-H460 cells; how it was run: as §3
KM12 = experiment: Growth inhibition of human KM12 cells; how it was run: as §2
SF-539 = experiment: Growth inhibition of human SF539 cells; how it was run: as §3
SNB-19 = experiment: Growth inhibition of human SNB19 cells; how it was run: as §4
SNB-75 = experiment: Growth inhibition of human SNB75 cells; how it was run: as §4
LOX IMVI = experiment: Growth inhibition of human LOXIMVI cells; how it was run: as §2
Malme-3M [3] = experiment: Growth inhibition of human MALME-3M cells; how it was run: as §2
SK-MEL-2 = experiment: Growth inhibition of human SK-MEL-2 cells; how it was run: as §3
SK-MEL-28 = experiment: Growth inhibition of human SK-MEL-28 cells; how it was run: as §3
UACC-257 = experiment: Growth inhibition of human UACC257 cells; how it was run: as §4
UACC-62 = experiment: Growth inhibition of human UACC62 cells; how it was run: as §4
OVCAR-3 = experiment: Growth inhibition of human OVCAR3 cells; how it was run: as §3
OVCAR-5 = experiment: Growth inhibition of human OVCAR5 cells; how it was run: as §3
786-0 = experiment: Growth inhibition of human 786-0 cells; how it was run: as §2
RXF 393 = experiment: Growth inhibition of human RXF393 cells; how it was run: as §3
UO-31 = experiment: Growth inhibition of human UO31 cells; how it was run: as §4
MCF7 = experiment: Growth inhibition of human MCF7 cells; how it was run: as §3
BT-549 [4] = experiment: Growth inhibition of human BT549 cells; how it was run: as §2
Malme-3M [5] = experiment: Growth inhibition of human MALME-3M cells assessed as cell growth at 10 uM relative to untreated control; details: read-out: Activity; how it was run: as §1
IGROV-1 = experiment: Growth inhibition of human IGROV1 cells assessed as cell growth at 10 uM relative to untreated control; details: read-out: Activity; how it was run: as §1

Compound: N=C1c2nc3n(c2C(=O)c2nc4n(c21)CCCC4)CCCC3
- growth at 10 µM (BT-549 [1]): -37.2%
- GI50 (CCRF-CEM): 49000 nM
- GI50 (HL-60(TB)): 23400 nM
- GI50 (K562): 20400 nM
- GI50 [2]: 25700 nM
- GI50 (SR): 8510 nM
- GI50 (HOP-62): 2450 nM
- GI50 (NCI-H322M): 1700 nM
- GI50 (NCI-H460): 1620 nM
- GI50 (KM12): 13200 nM
- GI50 (SF-539): 2570 nM
- GI50 (SNB-19): 2570 nM
- GI50 (SNB-75): 2190 nM
- GI50 (LOX IMVI): 562 nM
- GI50 (Malme-3M [3]): 1860 nM
- GI50 (SK-MEL-2): 38000 nM
- GI50 (SK-MEL-28): 2090 nM
- GI50 (UACC-257): 1950 nM
- GI50 (UACC-62): 1740 nM
- GI50 (OVCAR-3): 20400 nM
- GI50 (OVCAR-5): 2630 nM
- GI50 (786-0): 44700 nM
- GI50 (RXF 393): 16600 nM
- GI50 (UO-31): 2340 nM
- GI50 (MCF7): 1860 nM
- GI50 (BT-549 [4]): 2040 nM

Compound: O=C1c2nc3n(c2C(=O)c2nc4n(c21)CCCC4)CCCC3
- growth at 10 µM (Malme-3M [5]): 79.6%
- growth at 10 µM (IGROV-1): 107%

Source: ChEMBL document CHEMBL2021842, “COMPARE analysis of the toxicity of an iminoquinone derivative of the imidazo[5,4-f]benzimidazoles with NAD(P)H:quinone oxidoreductase 1 (NQO1) activity and computational docking of quinones as NQO1 substrates” (Bioorg Med Chem, 2012)
